The whole screen tested about 1,100 compounds, of which about 150 (14%) were called active. Inconclusive results (about 1%) are left out.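 The calls were made as follows: active = inhibition above about 50% in both repeat tests (limit read from the data); inconclusive = one repeat under the set limit, the other over it; inactive = both repeats under the set limit.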 The list is a sample of the results.
Assay: Leishmania major promastigote growth inhibition, confirmation, 1 µM repeat of primary hits (AID 1258)
Settings: L. major promastigote growth, resazurin fluorescence, 48 h; at 1 µM; hits give high values
Method in brief: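 Material: Leishmania major promastigote parasites; amount: 5,000 promastigotes/well; buffer or medium: M199, 10% heat-inactivated FBS; compound dosing: single dose of 1 µM per compound, retest of primary hits; times: 44 h compound exposure plus 4 h dye step, both 28 °C; read-out basis: parasite viability inhibition versus plate controls; benchmarks: DMSO MAX/MIN, tamoxifen reference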

SMILES | inhibition
O=C(CCN1C(=O)c2ccccc2C1=O)Nc1cccc(F)c1 | -12.6% (inactive)
CNC(=S)N/N=C/c1cn(Cc2ccc(C)cc2)c2ccccc12 | -4.3% (inactive)
O=C(Nc1ccc2ccccc2c1)Nc1ccc2snnc2c1 | -30.1% (inactive)
Cc1nc(N2CCOCC2)c2c(C)c(C(=O)Nc3ccc(C(F)(F)F)cc3)sc2n1 | 15.1% (inactive)
O=C1N(Cc2ccc3c(c2)OCO3)c2ccccc2C1(O)c1c[nH]c2ccccc12 (stereo unspecified) | 0.0749% (inactive)
c1ccc(CC2CCN(c3nc4ccccc4n4cnnc34)CC2)cc1 | -11.4% (inactive)
Cc1cc(/C=C(/C#N)C(=O)Nc2ccc(Cl)cc2)c(C)n1-c1cccnc1 | -3.48% (inactive)
COc1ccc2[nH]c(C)c(CCN(Cc3cccs3)C(=S)Nc3ccccc3OC)c2c1 | 28.7% (inactive)
c1ccc2cc(OCCN3CCCC3)ccc2c1 | 12.5% (inactive)
c1ccc(-c2cc(-c3nnc4sc(-c5ccccn5)nn34)[nH]n2)cc1 | 50.6% (active)
COCCN(CCOC)S(=O)(=O)c1ccc(C(=O)Nc2nc3c(s2)CCc2ccccc2-3)cc1 | -8.24% (inactive)
Nc1cccc(-c2cc(-c3ccccc3)nc(-c3cccc(N)c3)n2)c1 | -6.75% (inactive)
Clc1ccc(-n2nnnc2-c2cnc(-c3ccccn3)nc2-c2cccs2)cc1 | -17.1% (inactive)
CCOC(=O)/C(N=Nc1cc(C(=O)O)cc(C(=O)O)c1)=C(\O)CCl | -4.13% (inactive)
Cc1nn(CC2CC2)c(=O)n1N(C)c1ncc(C(F)(F)F)cc1Cl | -15.7% (inactive)
O=C(c1cccnc1)N(c1cc2sc(=O)oc2c2ccccc12)S(=O)(=O)c1ccccc1 | 95.1% (active)
Cc1ccc(Nc2nc(CSc3nnnn3-c3ccccc3)cc(=O)[nH]2)cc1 | -2.73% (inactive)
O=C(c1ccc(-c2ccccc2)cc1)C1CCCN(C(=O)c2cncs2)C1 (stereo unspecified) | -12.9% (inactive)
O=C(/C=C/Sc1ncn[nH]1)c1ccc(Cl)cc1 | 29.4% (inactive)

SMILES | inhibition
CC(=O)NC1C(OCc2ccccc2)OC(COC(C)=O)C(OC(C)=O)C1OC(C)=O (stereo unspecified) | -7.57% (inactive)
Cc1nnc(-c2ccc(Oc3ccc(C)c(C)c3)c([N+](=O)[O-])c2)o1 | -11.1% (inactive)
Clc1ccc(C2=CSC3=Nc4cccc5cccc(c45)N23)cc1 | -13.5% (inactive)
Cc1c(Br)cc(C(=O)N2CCCCCC2)c(C)c1C | -3.85% (inactive)
N#C/C=C\Oc1ccc(Cl)cc1N | -12.9% (inactive)
COc1ccc(-c2cc(C(F)(F)F)nc(S(C)(=O)=O)n2)cc1OC | 36.4% (inactive)
C=CCNc1nnc(SCC(=O)N2CCCCC2)c2ccccc12 | -6.19% (inactive)
CC1(C)CC(=O)c2c(n(S(=O)(=O)c3ccccc3)c3ccc(NS(=O)(=O)c4ccccc4)cc23)C1 | -25.3% (inactive)
CC12CCC(C(=O)N(NC(=O)c3ccccc3O)C1=O)C2(C)C (stereo unspecified) | -15.5% (inactive)
CN(C)Cc1ccccc1C1(O)c2ccccc2CSc2ccccc21 (stereo unspecified) | -1.45% (inactive)
CS(=O)(=O)Nc1cccc(C2=NN(S(=O)(=O)c3ccccc3)C(c3cccs3)C2)c1 (stereo unspecified) | -8.88% (inactive)
COc1ccc2c(c1)C=CC1(O2)N(CCO)c2ccccc2C1(C)C (stereo unspecified) | -3.93% (inactive)
O=C(NC(Cc1c[nH]c2ccccc12)C(=O)N/N=C/c1ccc(Br)cc1)c1cccs1 (stereo unspecified) | -12.7% (inactive)
COC(=O)C1=C(C)N(c2ccc(C)cc2)/C(=C/c2ccc(O)cc2)C1=O | 8.89% (inactive)
CCc1nc(C)cn1S(=O)(=O)c1cc(OC)c(C)cc1C | 0.254% (inactive)
Cc1cccc(-n2c(C)cc(/C=N/NC(N)=S)c2C)c1 | 15.8% (inactive)
c1ccc(C2CCC(N3CCC(N4CCCCC4)CC3)CC2)cc1 (stereo unspecified) | 59.2% (active)
N#Cc1ccccc1-n1c(N)c(C(=O)N2CCCC2)sc1=S | -0.236% (inactive)
COc1ccc(COC(=O)c2n[nH]c3ccccc23)cc1F | -13% (inactive)

SMILES | inhibition
CC(=O)NC1C(Oc2ccc(C)cc2)OC2COC(c3ccco3)OC2C1O (stereo unspecified) | -11.1% (inactive)
CCCCn1c(=S)[nH]c2cc(S(=O)(=O)N3CCCCC3)ccc21 | 9.63% (inactive)
Cc1nc([N+](=O)[O-])nn1C12CC3CC(CC(Br)(C3)C1)C2 | 38.5% (inactive)
CN(C)c1ccc(/C=C2\NC(=S)N(Cc3ccccc3)C2=O)cc1 | -11.8% (inactive)
CC(C)Cc1nn2c(=O)cc(O)nc2s1 | -1.83% (inactive)
Cc1ccc(CN(N=Nc2nonc2N)c2nonc2N)c(C)c1 | -2.38% (inactive)
N#Cc1ccc(-c2nc3cc(C#N)c(C#N)cc3nc2-c2ccccc2)cc1C#N | -5.54% (inactive)
Cn1c(-c2sc3cc(C(F)(F)F)cnc3c2-c2ccccc2)n[nH]c1=S | -17.6% (inactive)
CCOC(=O)C1=C(CC)Nc2ccccc2N=C1NC(=O)c1cccc(S(=O)(=O)N2CCCC2)c1 | -9.84% (inactive)
c1ccc(Cc2cc[n+](Cc3ccccc3)cc2)cc1 | -17.2% (inactive)
CCOC(=O)N1CCN(C(c2cccnc2)c2ccc3cccnc3c2O)CC1 (stereo unspecified) | -7.1% (inactive)
N#Cc1ccc(N2Cc3ccccc3/C2=N/C(=O)Nc2ccc(Cl)cc2)cc1 | 14% (inactive)
Cc1nn(-c2ccccc2)c2sc(C(=O)N(Cc3ccco3)C(C)C(=O)NC(C)(C)C)cc12 (stereo unspecified) | -6.73% (inactive)
CCOC(=O)c1c(C2CC2)csc1NC(=O)CSCc1c(C)noc1C | -3.56% (inactive)
CN(C)c1ccc(/C=N\S(=O)(=O)c2ccccc2)cc1 | -0.93% (inactive)
CCc1ccc(-c2nn(-c3ccccc3)cc2CSC(=N)N)cc1 | 46.8% (inactive)
Fc1cc(F)c2nc(Nc3nc4c(F)cccc4s3)sc2c1 | -9.65% (inactive)
Cc1cccc(-n2c(N)cc(=O)nc2SC(C)C(=O)NC2CCCCC2)c1 (stereo unspecified) | 29.9% (inactive)

Source: PubChem BioAssay AID1258 (University of Pittsburgh Molecular Library Screening Center, 2008)
